# In article PMC11771645 (Journal of Clinical Pharmacology, 2024):
# “Also recorded” adds a separate entry of the source. Read-outs that look alike come from different tables or passages of the source.
# Key:
# Food-effect study = type: in vivo, human
# CYP2C19 = conditions: clinical doses; cited from earlier work
# CYP3A4 [1] = target: CYP3A4 (Homo sapiens, UniProt P08684); test: Reaction phenotyping studies; type: in vitro ADME
# CYP2C9 = conditions: clinical doses; cited from earlier work
# [2] = Clinical PK in healthy volunteer studies; type: in vivo, human
# [3] = Phase 2 Friedreich's ataxia study, observed PK; type: in vivo; conditions: human, plasma, oral, geometric mean; for AUC: AUC0‐8 h
# Procedure, shortened: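 Phase 2 study in patients with Friedreich's ataxia, with repeated oral dosing of the test compound at 200 mg or 400 mg TID. Observed plasma Cmax and AUC0-8 h were summarised as geometric means on Day 1 and Day 91. These observed data served to verify the PBPK model, with simulated exposures judged accurate if within 1.5-fold of observed.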
# CYP1A2 = test: In vitro CYP1A2 induction; type: in vitro ADME, human
# CYP3A4 [4] = test: In vitro CYP3A4 induction; type: in vitro ADME, human
# [5] = patients with Friedreich's ataxia; cited from earlier work
# [6] = oral dose, male subjects; cited from earlier work
# [7] = test system: breast cancer resistance protein (BCRP); conditions: clinical doses; cited from earlier work
# CYP3A4 [8] = conditions: cited from earlier work
# CYP3A4 [9] = conditions: cited from earlier work; remark: listed apart in the source
# [10] = Unbound fraction in plasma; type: in vitro ADME; conditions: human
# [11] = 400 mg vatiquinone with 200 mg itraconazole
# [12] = Observed, Vatiquinone + Itraconazole (5 days TID, 200 mg)
# [13] = in the presence of itraconazole
# [14] = 400 mg vatiquinone with 600 mg rifampicin
# [15] = Observed, Vatiquinone + Rifampicin (14 days TID, 600 mg)
# Sequence of CYP3A4 (Homo sapiens, UniProt P08684) (P08684 whole entry): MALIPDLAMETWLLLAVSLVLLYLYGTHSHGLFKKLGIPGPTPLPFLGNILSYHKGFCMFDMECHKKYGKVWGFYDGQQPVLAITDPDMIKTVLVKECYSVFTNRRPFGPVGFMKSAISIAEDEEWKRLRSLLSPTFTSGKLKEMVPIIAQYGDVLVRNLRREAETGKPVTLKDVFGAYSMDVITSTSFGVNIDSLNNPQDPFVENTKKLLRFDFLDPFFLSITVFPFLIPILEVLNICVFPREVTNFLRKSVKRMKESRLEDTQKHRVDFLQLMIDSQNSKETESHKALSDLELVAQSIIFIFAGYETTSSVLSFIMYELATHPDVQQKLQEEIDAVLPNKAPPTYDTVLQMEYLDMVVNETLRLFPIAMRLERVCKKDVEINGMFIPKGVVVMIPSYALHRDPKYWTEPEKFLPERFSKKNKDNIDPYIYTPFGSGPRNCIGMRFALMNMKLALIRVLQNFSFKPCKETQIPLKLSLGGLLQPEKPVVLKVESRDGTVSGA
smiles,measurement,setting,value
"CC(C)=CCC/C(C)=C/CC/C(C)=C/CC[C@@](C)(O)CCC1=C(C)C(=O)C(C)=C(C)C1=O [Vatiquinone, alpha‐tocotrienol quinone]","AUC, low‐fat meals compared with fasted",Food-effect study,8 fold
same,effect of vatiquinone on CYP2C19 substrate (omeprazole) exposure,CYP2C19,did not have a significant impact; also recorded: lack of a clinically relevant effect
same,enzyme mediating vatiquinone metabolism,CYP3A4 [1],mainly mediated by CYP3A4
same,effect of vatiquinone on CYP2C9 substrate (tolbutamide) exposure,CYP2C9,did not have a significant impact; also recorded: lack of a clinically relevant effect
same,ka,[2]; Clinical study,1.27 h⁻¹
same,tlag,[2]; Clinical study,3.67 h
same,CL/F (apparent oral clearance),"[2]; healthy volunteer studies, from AUC0-inf in the absence of itraconazole",94.3 L/h
same,half-life,"[2]; human, in vivo, oral",~540 min
same,AUC,"[3]; 200 mg, 200 mg TID, Day 1, patients with Friedreich's ataxia",1030 ng·h/mL
same,AUC,"[3]; 200 mg, 200 mg TID, Day 91",1950 ng·h/mL
same,Cmax,"[3]; 200 mg, 200 mg TID, Day 1",466 ng/mL
same,Cmax,"[3]; 200 mg, 200 mg TID, Day 91",689 ng/mL
same,AUC,"[3]; 400 mg, 400 mg TID, Day 1, patients with Friedreich's ataxia",2430 ng·h/mL
same,AUC,"[3]; 400 mg, 400 mg TID, Day 91",3490 ng·h/mL
same,Cmax,"[3]; 400 mg, 400 mg TID, Day 1",1020 ng/mL
same,Cmax,"[3]; 400 mg, 400 mg TID, Day 91",905 ng/mL
same,CYP1A2 Indmax,CYP1A2; In vitro study,2.61
same,CYP1A2 Indmax,CYP1A2; Scaled using omeprazole data,1.04
same,EC50,CYP1A2; human,1800 nM
same,CYP1A2 induction potential,CYP1A2; in vitro data,borderline potential inducer
same,CYP3A4 Indmax,CYP3A4 [4]; Scaled using rifampicin data,4.26
same,EC50,CYP3A4 [4]; human,3.7 µM
same,CYP3A4 induction potential,CYP3A4 [4]; in vitro data,borderline potential inducer
same,tolerability,[5],well tolerated with no dose‐limiting toxicities
same,mean cumulative recovery,[6],92.9%
same,recovery of unchanged vatiquinone in feces,[6],6.77 % of dose
same,effect of vatiquinone on BCRP substrate (rosuvastatin) exposure,[7],did not have a significant impact; also recorded: lack of a clinically relevant effect
same,increase in vatiquinone AUC0‐inf,CYP3A4 [8]; [11],~2.9 fold
same,increase in vatiquinone Cmax,CYP3A4 [8]; [11],approximately 3.5 fold
same,"AUC0‐inf, geometric mean",CYP3A4 [8]; [12],"11,300 h•ng/mL"
same,"Cmax, geometric mean",CYP3A4 [8]; [12],3430 ng/mL
same,increase in vatiquinone AUC0‐inf,CYP3A4 [8]; [13],~188%
same,increase in vatiquinone Cmax,CYP3A4 [8]; [13],approximately 245%
same,decrease in vatiquinone AUC0‐inf,CYP3A4 [9]; [14],~46%
same,decrease in vatiquinone Cmax,CYP3A4 [9]; [14],approximately 36%
same,"AUC0‐inf, geometric mean",CYP3A4 [9]; [15],1830 ng·h/mL
same,"Cmax, geometric mean",CYP3A4 [9]; [15],619 ng/mL
same,fraction unbound,[10],0.022
